In ChEMBL document CHEMBL2375292, “Biaryl tetrazolyl ureas as inhibitors of endocannabinoid metabolism: modulation at the N-portion and distal phenyl ring” (Eur J Med Chem, 2013):

Legend:
[1] = molecular target: T1, Diacylglycerol lipase-alpha (Homo sapiens) (UniProt Q9Y4D2); test: Activation of human recombinant DAGLalpha expressed in African green monkey COS7 cells assessed as increase in N-oleoylethanolamine level per mg of extracted lipid at 3 uM preincubated for 10 mins measured after 20 mins by LC-MS analysis (reference value: 1.08 +/- 0.17 pmol); assay type: cell-based; conditions: COS-7
T1 sequence (whole entry): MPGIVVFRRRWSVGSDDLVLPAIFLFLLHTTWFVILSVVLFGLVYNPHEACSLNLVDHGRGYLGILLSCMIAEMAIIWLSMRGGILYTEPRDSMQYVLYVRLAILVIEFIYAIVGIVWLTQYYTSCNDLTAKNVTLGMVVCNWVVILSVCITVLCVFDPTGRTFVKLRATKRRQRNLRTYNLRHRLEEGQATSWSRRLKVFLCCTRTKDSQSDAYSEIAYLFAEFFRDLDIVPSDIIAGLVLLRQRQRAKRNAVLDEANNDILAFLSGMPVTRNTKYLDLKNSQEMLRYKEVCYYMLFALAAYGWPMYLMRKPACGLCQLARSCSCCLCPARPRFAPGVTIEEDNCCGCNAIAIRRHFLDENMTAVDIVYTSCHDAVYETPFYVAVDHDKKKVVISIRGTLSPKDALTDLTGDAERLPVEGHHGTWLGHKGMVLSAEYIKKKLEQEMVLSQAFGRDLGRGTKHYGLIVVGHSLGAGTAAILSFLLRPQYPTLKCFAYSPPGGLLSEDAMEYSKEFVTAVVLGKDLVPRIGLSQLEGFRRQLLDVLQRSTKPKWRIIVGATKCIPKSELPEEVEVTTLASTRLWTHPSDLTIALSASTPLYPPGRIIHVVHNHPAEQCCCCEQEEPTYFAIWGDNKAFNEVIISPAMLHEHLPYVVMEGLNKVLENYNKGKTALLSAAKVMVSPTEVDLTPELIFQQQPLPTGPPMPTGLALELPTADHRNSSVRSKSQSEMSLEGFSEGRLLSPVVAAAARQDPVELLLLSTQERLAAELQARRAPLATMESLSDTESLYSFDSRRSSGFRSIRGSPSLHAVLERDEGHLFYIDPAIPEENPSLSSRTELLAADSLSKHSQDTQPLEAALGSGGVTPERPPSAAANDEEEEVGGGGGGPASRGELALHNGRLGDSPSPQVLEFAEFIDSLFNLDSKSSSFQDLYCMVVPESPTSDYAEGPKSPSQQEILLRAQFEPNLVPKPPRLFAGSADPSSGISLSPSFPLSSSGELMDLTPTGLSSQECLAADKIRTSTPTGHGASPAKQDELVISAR
Summary of the method: (§1)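 About 10⁶ COS-7 cells overexpressing human recombinant DAGL-α per data point. Cells were preincubated 10 min with compound, then incubated 20 min at 37 °C with vehicle or ionomycin 3 µM. They were then homogenized in CHCl₃/CH₃OH/Tris-HCl 50 mM pH 7.4 (2/1/1) containing 5 pmol each of d⁸-AEA, d⁵-2-AG and d⁴-OEA as internal standards. Results in pmol/mg lipid extracted, means ± SD, n = 4.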

[2] = molecular target: T1, Diacylglycerol lipase-alpha (Homo sapiens); test: (§2) Activation of human recombinant DAGLalpha expressed in African green monkey COS7 cells assessed as increase in 2-arachidonoylglycerol level per mg of extracted lipid at 3 uM preincubated for 10 mins measured after 20 mins by LC-MS analysis (reference value: 2.82 +/- 0.75 pmol); assay type: cell-based; conditions: COS-7; summary of the method: as §1
[3] = molecular target: T1, Diacylglycerol lipase-alpha (Homo sapiens); test: Activation of human recombinant DAGLalpha expressed in African green monkey COS7 cells assessed as increase in anandamide level per mg of extracted lipid at 3 uM preincubated for 10 mins measured after 20 mins by LC-MS analysis (reference value: 0.16 +/- 004 pmol); assay type: cell-based; conditions: COS-7; summary of the method: as §1
Monoglyceride lipase = molecular target: T2, Monoglyceride lipase (Homo sapiens, UniProt Q99685); test: Inhibition of MAGL (unknown origin) expressed in African green monkey COS7 cell cytosolic fraction assessed as [3H]2-AG hydrolysis to [3H]arachidonic acid after 20 mins by beta counting analysis; design: species or system COS-7
T2 sequence (Q99685 whole entry): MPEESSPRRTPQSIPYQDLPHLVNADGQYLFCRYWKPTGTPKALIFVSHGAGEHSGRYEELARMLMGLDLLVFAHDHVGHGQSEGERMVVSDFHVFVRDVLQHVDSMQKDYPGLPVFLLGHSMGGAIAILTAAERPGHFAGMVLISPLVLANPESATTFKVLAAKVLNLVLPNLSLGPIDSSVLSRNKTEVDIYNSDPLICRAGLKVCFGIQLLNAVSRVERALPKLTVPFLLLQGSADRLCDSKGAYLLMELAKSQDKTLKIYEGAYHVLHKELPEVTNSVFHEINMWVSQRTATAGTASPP

[4] = molecular target: T3, Fatty-acid amide hydrolase 1 (Rattus norvegicus, UniProt P97612); test: Inhibition of FAAH in rat brain membranes assessed as [14C]AEA hydrolysis to [14C]Ethanolamine after 30 mins by scintillation counting analysis; assay type: cell membranes
T3 sequence (P97612 whole entry): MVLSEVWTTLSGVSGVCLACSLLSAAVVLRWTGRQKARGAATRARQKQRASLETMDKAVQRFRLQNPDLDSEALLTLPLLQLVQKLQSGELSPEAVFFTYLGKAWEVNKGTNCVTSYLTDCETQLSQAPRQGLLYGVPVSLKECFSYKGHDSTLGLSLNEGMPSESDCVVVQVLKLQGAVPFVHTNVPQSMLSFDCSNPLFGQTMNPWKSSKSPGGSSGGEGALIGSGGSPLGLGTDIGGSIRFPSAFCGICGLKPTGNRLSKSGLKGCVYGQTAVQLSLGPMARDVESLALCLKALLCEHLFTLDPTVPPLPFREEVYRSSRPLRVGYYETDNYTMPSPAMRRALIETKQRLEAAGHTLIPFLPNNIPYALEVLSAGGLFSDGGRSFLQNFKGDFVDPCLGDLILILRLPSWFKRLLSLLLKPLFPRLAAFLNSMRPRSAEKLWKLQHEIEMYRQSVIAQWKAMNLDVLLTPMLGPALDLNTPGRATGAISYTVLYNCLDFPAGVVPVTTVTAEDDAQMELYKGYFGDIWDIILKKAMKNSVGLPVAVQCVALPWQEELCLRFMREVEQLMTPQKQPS
Summary of the method: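 Rat brain membranes were incubated with [¹⁴C]AEA in 50 mM Tris-HCl pH 9 for 30 min at 37 °C. Released [¹⁴C]ethanolamine in the aqueous phase was counted by scintillation after CHCl₃/CH₃OH 2/1 extraction. IC50 was the concentration giving 50% inhibition.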

[5] = Selectivity ratio of IC50 for FAAH in rat brain membranes to IC50 for MAGL (unknown origin); assay type: cell membranes
[6] = molecular target: T4, Transient receptor potential cation channel subfamily V member 1 (Homo sapiens, UniProt Q8NER1); test: Agonist activity at human TRPV1 receptor expressed in HEK293 cells assessed as increase in intracellular Ca2+ concentration by spectrofluorimetric analysis relative to ionomycin; assay type: cell-based
T4 sequence (Q8NER1 whole entry): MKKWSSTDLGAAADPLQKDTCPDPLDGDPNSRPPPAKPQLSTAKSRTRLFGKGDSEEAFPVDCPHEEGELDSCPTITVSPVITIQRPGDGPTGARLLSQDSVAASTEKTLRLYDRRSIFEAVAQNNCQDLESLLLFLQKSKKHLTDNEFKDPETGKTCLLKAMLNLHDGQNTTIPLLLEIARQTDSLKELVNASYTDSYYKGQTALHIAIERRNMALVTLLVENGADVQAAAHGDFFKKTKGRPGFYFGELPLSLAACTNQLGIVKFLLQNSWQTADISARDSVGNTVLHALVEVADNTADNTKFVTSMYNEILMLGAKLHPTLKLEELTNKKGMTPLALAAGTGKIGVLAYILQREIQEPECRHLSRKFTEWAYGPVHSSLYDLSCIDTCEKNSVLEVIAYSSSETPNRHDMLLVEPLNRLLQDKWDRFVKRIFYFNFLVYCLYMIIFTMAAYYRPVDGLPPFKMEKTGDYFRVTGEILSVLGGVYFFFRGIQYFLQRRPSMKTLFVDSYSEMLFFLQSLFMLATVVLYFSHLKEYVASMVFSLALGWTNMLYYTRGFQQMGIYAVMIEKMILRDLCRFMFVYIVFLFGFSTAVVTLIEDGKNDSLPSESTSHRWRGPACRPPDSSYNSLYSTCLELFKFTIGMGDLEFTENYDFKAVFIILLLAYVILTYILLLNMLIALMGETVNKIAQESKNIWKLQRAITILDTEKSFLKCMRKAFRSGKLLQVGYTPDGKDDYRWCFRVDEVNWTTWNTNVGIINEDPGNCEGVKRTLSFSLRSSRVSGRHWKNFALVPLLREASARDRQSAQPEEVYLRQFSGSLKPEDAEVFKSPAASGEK
Summary of the method: (§3)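 HEK293 cells stably transfected with human TRPV1 or rat TRPA1 cDNA (pcDNA3, G-418 selection) were loaded 1 h at room temperature with Fluo-4-AM, washed and suspended in Tyrode's buffer pH 7.4. [Ca²⁺]i was read by stirred-cuvette spectrofluorimetry before and after adding test compound at various concentrations. Signal from untransfected cells was subtracted. Efficacy was taken as percent of ionomycin (4 µM) for TRPV1 and percent of allyl isothiocyanate (100 µM) for TRPA1; EC50 was also derived.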

[7] = molecular target: Transient receptor potential cation channel subfamily A member 1 (Rattus norvegicus) (UniProt Q6RI86); test: Agonist activity at rat TRPA1 receptor expressed in HEK293 cells assessed as increase in intracellular Ca2+ concentration by spectrofluorimetric analysis relative to allyl isothiocyanate; assay type: cell-based; summary of the method: as §3
Transient receptor potential cation channel subfamily A member 1 (Rattus norvegicus), sequence (Q6RI86 whole entry): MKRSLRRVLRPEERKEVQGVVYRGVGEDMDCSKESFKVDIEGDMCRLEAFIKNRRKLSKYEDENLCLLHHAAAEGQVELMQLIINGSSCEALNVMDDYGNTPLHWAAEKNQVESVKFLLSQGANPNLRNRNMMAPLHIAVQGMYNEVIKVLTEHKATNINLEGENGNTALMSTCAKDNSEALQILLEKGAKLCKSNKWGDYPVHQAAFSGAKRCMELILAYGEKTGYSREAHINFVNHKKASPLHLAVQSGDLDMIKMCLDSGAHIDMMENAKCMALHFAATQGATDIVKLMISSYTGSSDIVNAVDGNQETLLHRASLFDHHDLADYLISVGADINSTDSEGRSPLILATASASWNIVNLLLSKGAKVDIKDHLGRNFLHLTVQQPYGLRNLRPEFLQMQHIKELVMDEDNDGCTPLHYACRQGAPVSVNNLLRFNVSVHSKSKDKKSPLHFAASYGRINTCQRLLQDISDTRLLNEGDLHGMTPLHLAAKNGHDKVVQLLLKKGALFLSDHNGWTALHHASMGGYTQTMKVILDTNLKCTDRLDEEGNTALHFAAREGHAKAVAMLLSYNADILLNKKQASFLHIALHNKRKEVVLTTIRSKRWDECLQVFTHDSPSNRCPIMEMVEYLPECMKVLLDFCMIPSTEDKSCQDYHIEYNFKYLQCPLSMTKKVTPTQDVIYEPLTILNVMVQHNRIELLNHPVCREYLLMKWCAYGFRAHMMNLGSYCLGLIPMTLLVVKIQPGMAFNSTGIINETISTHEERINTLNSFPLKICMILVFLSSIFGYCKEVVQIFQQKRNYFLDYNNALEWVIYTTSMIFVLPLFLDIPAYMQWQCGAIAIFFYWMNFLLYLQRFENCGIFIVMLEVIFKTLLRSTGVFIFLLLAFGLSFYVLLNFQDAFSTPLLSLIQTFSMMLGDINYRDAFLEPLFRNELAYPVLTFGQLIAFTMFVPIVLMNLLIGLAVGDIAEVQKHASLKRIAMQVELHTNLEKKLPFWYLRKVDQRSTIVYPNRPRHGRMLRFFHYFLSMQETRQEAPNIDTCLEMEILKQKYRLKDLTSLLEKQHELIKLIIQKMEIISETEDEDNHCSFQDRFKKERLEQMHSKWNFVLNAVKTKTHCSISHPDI

[8] = molecular target: T5, Transient receptor potential cation channel subfamily A member 1 (Rattus norvegicus, UniProt Q6RI86); test: Agonist activity at rat TRPA1 receptor expressed in HEK293 cells assessed as increase in intracellular Ca2+ concentration by spectrofluorimetric analysis; assay type: cell-based; summary of the method: as §3
T5 sequence (Q6RI86 whole entry): as above

[9] = molecular target: T4, Transient receptor potential cation channel subfamily V member 1; test: Antagonist activity at human TRPV1 receptor expressed in HEK293 cells assessed as inhibition of capsaicin-induced intracellular Ca2+ elevation incubated for 5 mins prior to capsaicin-stimulation by spectrofluorimetric analysis; assay type: cell-based
Summary of the method: (§4)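 Fluo-4-loaded HEK293 cells stably expressing human TRPV1 or rat TRPA1, in Tyrode's buffer pH 7.4, received test compound in the cuvette 5 min before agonist: capsaicin 0.1 µM for TRPV1, AITC 100 µM for TRPA1. The [Ca²⁺]i rise with agonist alone was set to 100%. IC50 came from a variable-slope sigmoidal fit. Untransfected-cell signal was subtracted.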

[10] = molecular target: T5, Transient receptor potential cation channel subfamily A member 1; test: Antagonist activity at rat TRPA1 receptor expressed in HEK293 cells assessed as inhibition of allyl isothiocyanate-induced intracellular Ca2+ elevation incubated for 5 mins prior to allyl isothiocyanate-stimulation by spectrofluorimetric analysis; assay type: cell-based; summary of the method: as §4
[11] = molecular target: T4, Transient receptor potential cation channel subfamily V member 1; test: Agonist activity at human TRPV1 receptor expressed in HEK293 cells assessed as increase in intracellular Ca2+ concentration by spectrofluorimetric analysis; assay type: cell-based; summary of the method: as §3
[12] = molecular target: TRPA1 (Rattus norvegicus); test: Agonist activity at GDH-tagged rat TRPA1 receptor expressed in HEK293F cells assessed as increase in intracellular Ca2+ concentration by Fluo-4 spectrofluorimetric assay
[13] = molecular target: T1, Diacylglycerol lipase-alpha (Homo sapiens); test: Activation of human recombinant DAGLalpha expressed in African green monkey COS7 cells assessed as increase in anandamide level per mg of extracted lipid at 1 uM preincubated for 10 mins measured after 20 mins by LC-MS analysis in presence of ionomycin (reference value: 0.16 +/- 004 pmol); assay type: cell-based; conditions: COS-7
Summary of the method: (§5)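 About 10⁶ COS-7 cells overexpressing human recombinant DAGL-α per point, preincubated 10 min with test compound or not, then 20 min at 37 °C with vehicle or ionomycin 3 µM. Cells homogenized in CHCl₃/CH₃OH/Tris-HCl 50 mM pH 7.4 (2/1/1) with 5 pmol d⁸-AEA, d⁵-2-AG and d⁴-OEA as internal standards. Levels in pmol/mg lipid extracted, mean ± SD, n = 4.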

[14] = molecular target: T1, Diacylglycerol lipase-alpha (Homo sapiens); test: Activation of human recombinant DAGLalpha expressed in African green monkey COS7 cells assessed as increase in N-oleoylethanolamine level per mg of extracted lipid at 1 uM preincubated for 10 mins measured after 20 mins by LC-MS analysis in presence of ionomycin (reference value: 1.08 +/- 0.17 pmol); assay type: cell-based; conditions: COS-7; summary of the method: as §5
[15] = molecular target: T1, Diacylglycerol lipase-alpha (Homo sapiens); test: as §2, with “1” for “3”, “analysis in presence of ionomycin” for “analysis”; assay type: cell-based; conditions: COS-7; summary of the method: as §5

IC50 (Monoglyceride lipase) [nM]	IC50 [4] [nM]	Ratio IC50 [5]	Efficacy [6] [%]	Efficacy [7] [%]	EC50 [8] [nM]	IC50 [9] [nM]	IC50 [10] [nM]	EC50 [11] [nM]	EC50 [12] [nM]	Activity [13] [pmol]	Activity [14] [pmol]	Activity [15] [pmol]	Compound	Activity [1] [pmol]	Activity [2] [pmol]	Activity [3] [pmol]
–	–	–	–	–	–	–	–	–	–	–	–	–	C[C@H](CCC(=O)O)C[C@H](C)C[C@H](C)C(=O)/C=C(\O)[C@H](C)C[C@H](C)C/C=C/[C@@H](C)[C@@H](O)[C@@H](C)[C@@H](O)C[C@@H]1CC[C@@](C)([C@H]2CC[C@@](C)([C@@H](C)O)O2)O1	3.99	15.7	0.37
> 1000	9.7	39	< 10	233	32800	> 100000	41000	–	–	–	–	–	Cc1cccc(-c2ccc(Cc3nnnn3C(=O)N(C)C)cc2)c1	–	–	–
–	96.3	–	33.6	45.2	150	9200	15400	250	150	–	–	–	CN(C(=O)n1nnc(Cc2ccc(-c3ccccc3)cc2)n1)C1CCCCC1	–	–	–
10	12	–	< 10	< 10	–	> 100000	98900	–	–	0.41	7.25	413	CN(C)C(=O)n1nnc(Cc2ccc(-c3cccc(O)c3)cc2)n1	–	–	–
